# Measured values: publication PMC6660019 (ACS catalysis, 2019)
# Like-named read-outs stand apart in the source and are kept apart here.
# Tests used:
# LmbB2 [1] = target: T1, LmbB2 (Streptomyces lincolnensis, UniProt Q54355); assay: Isothermal titration calorimetry; assay type: binding
# LmbB2 [2] = target: T1, LmbB2; assay: EPR analysis of the ferrous LmbB2-nitrosyl; conditions: 20 mM ligand; for gave (average g value) of E-NO· complex after addition of ligand: 50 K, E-NO· alone gave = 2.030; for EPR spectroscopic change compared with E-NO· alone: negative controls
# Method in brief: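 His6-tagged LmbB2 expressed in E. coli BL21(DE3) with δ-aminolevulinic acid and ferrous ammonium sulfate, then Ni-affinity purified. 200 µM argon-saturated enzyme reduced anaerobically with 1 mM sodium dithionite, then exposed to excess NO from diethylamine NONOate in a sealed O2-free vial. Phenolic ligands added at 20 mM final. Samples frozen in liquid nitrogen. X-band EPR at 9.4 GHz, 100 kHz modulation, 50 K, 0.05 mW.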
# LmbB2 [3] = target: T1, LmbB2; assay type: biochemical
# LmbB2 [4] = target: T1, LmbB2; assay: Oxygen production; assay type: biochemical; conditions: substrate concentration exceeding 200 µM, 1 mM H2O2
# LmbB2 [5] = target: T1, LmbB2; assay: LmbB2 catalytic reaction with H2O2, product analysis by HPLC; assay type: biochemical; conditions: after normalizing for the percentage of substrate conversion
# [6] = ^18O-enriched H2O2 (≥ 90% ^18O), normal water
# [7] = ^18O-enriched water (88% ^18O), normal H2O2
# [8] = ^18O-enriched water (88% ^18O), normal H2O2, listed as Tyrosine
# [9] = ITC, 100 mM KPi, 50 mM NaCl, pH 8, 20 °C
# [10] = ^18O-enriched H2O2 (≥ 90% ^18O), normal water, listed as 3-Fluoro-L-tyrosiTane
# [11] = ^18O-enriched water (88% ^18O), normal H2O2, listed as 3-Fluoro-L-tyrosiTane
smiles,measurement,setting,value
"N[C@@H](Cc1ccccc1)C(=O)O [compound 2, L-phenylalanine]",Kd,LmbB2 [1],318 ± 8 µM
same,gave (average g value) of E-NO· complex after addition of ligand,LmbB2 [2],2.027
"N[C@@H](Cc1ccc(O)cc1)C(=O)O [compound 1, L-tyrosine]",Kd,LmbB2 [1],1.35 ± 0.03 µM
same,Hydroxylation product ^16O/^16O,LmbB2 [3]; [6],7.2 ± 0.3%
same,Hydroxylation product ^16O/^18O,LmbB2 [3]; [6],over 90%
same,Hydroxylation product ^16O/^18O,"LmbB2 [3]; ^18O-enriched H2O2 (≥ 90% ^18O), normal water, listed as Tyrosine",92.8 ± 0.3%
same,Hydroxylation product ^16O/^16O,LmbB2 [3]; [7],87.7%
same,Hydroxylation product ^16O/^18O,LmbB2 [3]; [7],11.2%
same,Hydroxylation product ^18O/^18O,LmbB2 [3]; [7],1.0 ± 0.1%
same,Hydroxylation product ^16O/^16O,LmbB2 [3]; [8],87.7 ± 0.9%
same,Hydroxylation product ^16O/^18O,LmbB2 [3]; [8],11.2 ± 0.8%
same,gave (average g value) of E-NO· complex after addition of ligand,LmbB2 [2],2.027
same,rate of oxygen formation,LmbB2 [4],zero
"COc1ccc(C[C@H](N)C(=O)O)cc1 [compound 3, O-methyl-L-tyrosine]",Kd,LmbB2 [1]; [9],1290 ± 140 µM
same,gave (average g value) of E-NO· complex after addition of ligand,LmbB2 [2],2.026
"N[C@@H](Cc1ccc(O)c([N+](=O)[O-])c1)C(=O)O [compound 4, 3-nitro-L-tyrosine]",KD,LmbB2 [1]; [9],no detectable thermal change
"N[C@@H](Cc1ccc(O)c(Cl)c1)C(=O)O [compound 6, 3-chloro-L-tyrosine]",Kd,LmbB2 [1],346 ± 2 µM
same,"ratio of 1a formation among substrates 5, 6 and 7",LmbB2 [5],1.3
"N[C@@H](Cc1ccc(O)c(F)c1)C(=O)O [compound 5, 3-fluoro-L-tyrosine]",Kd,LmbB2 [1],22.2 ± 1.1 µM
same,binding affinity weaker than the native substrate,LmbB2 [1]; KD of analog versus L-tyrosine (1),around 16 fold
same,"ratio of 1a formation among substrates 5, 6 and 7",LmbB2 [5],4.5
same,Dehalogenation and Hydroxylation product (1a) ^16O/^16O,LmbB2 [3]; [6],30.3 ± 1.0%
same,Dehalogenation and Hydroxylation product (1a) ^16O/^18O,LmbB2 [3]; [6],69.7%
same,Hydroxylation product ^16O/^16O,LmbB2 [3]; [6],15.5 ± 0.2%
same,Hydroxylation product ^16O/^18O,LmbB2 [3]; [6],84.5%
same,Dehalogenation and Hydroxylation product (1a) ^16O/^18O,LmbB2 [3]; [10],69.7 ± 1.0%
same,Hydroxylation product ^16O/^18O,LmbB2 [3]; [10],84.5 ± 0.2%
same,Dehalogenation and Hydroxylation product (1a) ^16O/^16O,LmbB2 [3]; [7],36.2%
same,Dehalogenation and Hydroxylation product (1a) ^16O/^18O,LmbB2 [3]; [7],51.5%
same,Dehalogenation and Hydroxylation product (1a) ^18O/^18O,LmbB2 [3]; [7],12.3%
same,Hydroxylation product ^16O/^16O,LmbB2 [3]; [7],57.3%
same,Hydroxylation product ^16O/^18O,LmbB2 [3]; [7],35.8%
same,Hydroxylation product ^18O/^18O,LmbB2 [3]; [7],6.9%
same,Dehalogenation and Hydroxylation product (1a) ^16O/^16O,LmbB2 [3]; [11],36.2 ± 0.9%
same,Dehalogenation and Hydroxylation product (1a) ^16O/^18O,LmbB2 [3]; [11],51.5 ± 0.7%
same,Dehalogenation and Hydroxylation product (1a) ^18O/^18O,LmbB2 [3]; [11],12.3 ± 1.2%
same,Hydroxylation product ^16O/^16O,LmbB2 [3]; [11],57.3 ± 1.6%
same,Hydroxylation product ^16O/^18O,LmbB2 [3]; [11],35.8 ± 1.6%
same,Hydroxylation product ^18O/^18O,LmbB2 [3]; [11],6.9 ± 0.7%
same,rate of oxygen formation,LmbB2 [4],~10 min⁻¹
Cc1ccc(O)cc1 [p-cresol],EPR spectroscopic change compared with E-NO· alone,LmbB2 [2],no significant EPR spectroscopic change
"N[C@@H](Cc1ccc(O)c(I)c1)C(=O)O [compound 7, 3-iodo-L-tyrosine]",Kd,LmbB2 [1],7820 ± 180 µM
same,"ratio of 1a formation among substrates 5, 6 and 7",LmbB2 [5],1
CC(C)(C)OC(=O)N[C@@H](Cc1ccc(O)cc1)C(=O)O [N-boc-L-tyrosine],EPR spectroscopic change compared with E-NO· alone,LmbB2 [2],no significant EPR spectroscopic change
